PKA-R2B act = PKA-R2B complex activation | P22694+P31323 | PKA-R2B holoenzyme dissociation, Cy5-IP20 fluorescence polarization; R2B truncated from residue 108, S112A mutant; 0% DMSO only, 100% 113 µM cGMP | activation, % at 11.4 µM | 340,000 tested, 0.079% active | AID 504700;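 active means activation above a cutoff set at the mean over all compounds plus 3 SD, cut at about 18% in these data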;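 further: higher means more holoenzyme dissociation and a rise in polarization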
CTSL1 counter = blocks F. hepatica cathepsin L1 in PFM18AAP counter-screen; inhibition, % at 5.96 µM; AID 1906; 300,000 tested, 0.49% active; recombinant F. hepatica cathepsin L1, Z-Leu-Arg-MCA fluorescence;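 active means inhibition above the mean of all tested compounds plus 3 SD, set per screening campaign, cut at about 17% in these data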;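 further: 0% = plate median of test compound wells and 100% = 1 µM Z-Phe-Ala-diazomethylketone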
PKA-R1A activ = activates the PKA-R1A holoenzyme complex; P00514+P68181; PKA-R1A dissociation, Cy5-IP20 fluorescence polarization; scaled: DMSO 0%, 113 µM cGMP 100%; activation, % at 11.4 µM; 340,000 tested, 0.083% active; AID 504707;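 active means percent activation above the mean of all tested compounds plus 3 SD, cut at about 19% in these data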;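 further: higher means more PKAc released from R1A so a rise in polarization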
aDG glyco act = increases alpha dystroglycan glycosylation; Pro5-aDG cells, alpha-DG glycosylation AlphaScreen (IIH6); 0% Pro5, 100% B10-LARGE cell signal; activation, % at 10 µM; 360,000 tested, 0.22% active;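 active means activation of at least 8% versus controls, or a plate z-score of at least 8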;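 further: Pro5 are CHO cells carrying HIG-tagged alpha-DG that lacks glycosylation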
UCH37 DUB inh = blocks the human deubiquitinase UCH37; Q9Y5K5; purified proteasome/UCH37, Ub-AMC cleavage fluorescence; inhibition, % (concentration not given with the values); 330,000 tested, 0.33% active; AID 588478;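 active means mean inhibition over replicate wells above about 20%, limit read from the data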;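 further: 0% = compound-free wells with enzyme and 100% = wells lacking proteasome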
Target sequence (Q9Y5K5 whole entry, looked up): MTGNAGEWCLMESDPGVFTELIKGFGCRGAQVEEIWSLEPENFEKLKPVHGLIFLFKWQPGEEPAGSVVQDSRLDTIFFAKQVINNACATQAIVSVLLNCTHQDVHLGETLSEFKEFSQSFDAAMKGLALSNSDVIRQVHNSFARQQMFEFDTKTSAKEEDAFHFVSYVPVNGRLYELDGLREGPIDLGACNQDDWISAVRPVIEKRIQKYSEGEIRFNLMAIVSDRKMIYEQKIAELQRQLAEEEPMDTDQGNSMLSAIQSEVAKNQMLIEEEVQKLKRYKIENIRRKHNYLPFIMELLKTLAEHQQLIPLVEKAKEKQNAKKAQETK
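Material: Human UCH37 enzyme supplied as purified proteasome complex | Schedule: 30 min preincubation with enzyme, 25 min cleavage at room temperature | Detection: AMC fluorescence 355/460 nm | Measure: % inhibition of Ub-AMC cleavage fluorescence | Controls: Wells without proteasome as full block, compound-free enzyme plus substrate as uninhibited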
* hit, by the source's call; nt = not tested or not shown. The list is not random: actives were taken first. Their share in the collection is about 0.94%.

SMILES	PKA-R2B act	CTSL1 counter	PKA-R1A activ	aDG glyco act	UCH37 DUB inh
COc1ccc(S(=O)(=O)/N=C2\C=C(Nc3ccc(O)cc3)C(=O)c3ccccc32)cc1	2.1	91.7*	-7.2	-0.6	nt
CN(c1ncnc(N)c1[N+](=O)[O-])C1CCS(=O)(=O)C1 (centres undefined)	-9.4	-0.4	-2.6	0.5	7.8
O=C(CSc1nnc(SCc2cccc3ccccc23)s1)NN=Cc1c[nH]c2ccccc12	nt	nt	nt	nt	2.4
C=CCN1C(=O)[C@H]2CCC=C[C@H]2[C@@H]1c1cccc(C)c1	-3.2	nt	-10.7	1.2	23.8*
COc1cc(C(=O)Oc2cccc(C=NNC(=O)c3cc(C)[nH]n3)c2)cc(OC)c1OC	nt	nt	nt	nt	0.4
Cc1nonc1C(=O)NN=Cc1ccncc1	nt	nt	nt	nt	2.1
O=C(Nc1cc(S(=O)(=O)N2CCOCC2)ccc1N1CCOCC1)c1ccc([N+](=O)[O-])s1	-8.5	nt	-14.8	3.0	11.1
CCOC(=O)C1CCN(C(=O)c2ccc3c(=O)n4c(nc3c2)CCCCC4)CC1	4.0	-0.3	-2.3	-0.3	0.6
CC(C)C[C@H](NC(=O)OC(C)(C)C)C(=O)N[C@@H](CO)[C@H](O)[C@@H]1C[C@@H]1C(=O)N(C)C	-0.6	12.9	-8.9	0.0	2.9
OC1CCN(C(=S)NCCc2ccccc2)CC1	4.4	3.8	0.3	0.0	0.7
CCC(C)c1ccccc1OCCCCN1CCCC1 (centres undefined)	6.3	1.4	7.7	1.0	31.0*
Nc1ncnc(NC2CCS(=O)(=O)C2)c1[N+](=O)[O-] (centres undefined)	-2.5	49.1*	-9.2	0.0	7.9
CCOc1cc(C=NNC(=O)CN2CCOCC2)ccc1OCc1ccc(F)cc1	nt	nt	nt	nt	4.3
S=C(NCCc1ccccc1)N1CCc2ccccc2C1	-8.3	0.7	-3.2	1.2	21.9*
COc1ccc2[nH]c3c(=O)n4c(nc3c2c1)SCC4	10.9	1.6	-8.0	0.5	-263.1
CCCCCCCCCCC[C@@H](C[C@@H]1OC(=O)[C@H]1CCCCCC)OC(=O)[C@H](CC(C)C)NC=O	-2.3	21.4*	-10.4	0.2	nt
CCOC(=O)N1CCN(C(=O)Nc2ccc(NC(=O)N3CCN(C(=O)OCC)CC3)cc2)CC1	2.0	1.4	-5.1	0.3	1.9
OCCNC(=S)Nc1ccc2nsnc2c1	8.9	112.0*	-10.5	0.8	2.8
CCc1c(C(=O)NN=Cc2ccc(C)o2)csc1C	nt	nt	nt	nt	5.5
Cn1ccc(C=N/N=C2/NC(=O)CS2)n1	nt	nt	nt	nt	5.9
COc1ccc(C(c2nnnn2C2CCCCC2)N2CCN(C)CC2)c(OC)c1 (centres undefined)	-6.4	17.9*	4.0	0.1	-0.6
O=C(CC1SC(=Nc2ccccc2)N(CCCO)C1=O)Nc1ccc(Cl)cc1 (centres undefined)	-17.1	9.2	-6.4	0.7	2.3
COc1cccc(C=NNC(=O)c2c(C)nc3ccc(Br)cn23)c1O	nt	nt	nt	nt	45.9*
Cc1[nH][nH]c(=O)c1N=Nc1ccc(S(N)(=O)=O)cc1	nt	2.7	nt	-0.2	15.4
Cc1ccc(NC(=O)Nc2cc(S(=O)(=O)N(C)C)ccc2C)cc1	-10.6	17.8*	-3.0	-0.2	-0.7
SMILES	PKA-R2B act	CTSL1 counter	PKA-R1A activ	aDG glyco act	UCH37 DUB inh
Cc1nc2c(nc1C)C(=O)c1ccccc1C2=O	-4.6	nt	0.0	14.3*	nt
O=C(CN1CCCCCC1)NN=Cc1cccc(Cl)c1Cl	nt	nt	nt	nt	8.1
CCS(=O)(=O)c1ccccc1C(=O)NC1CCCc2ccccc21 (centres undefined)	7.0	-1.6	4.6	-0.2	2.0
CC(=O)c1cc2c(cc1NC(=O)c1ccco1)OCCO2	-6.5	37.8*	3.9	0.3	-39.3
COc1cc(OC)c(C2CC(=O)N3CN(c4ccccc4C)CSC3=C2C#N)cc1OC (centres undefined)	nt	30.8*	nt	nt	nt
O=C(Cn1cccc1C(=O)c1ccccc1)NCCCN1CCOCC1	3.8	-4.7	-3.5	-0.2	5.7
COc1ccc(/C=C2\SC(=S)N(C(Cc3ccccc3)C(=O)O)C2=O)cc1 (centres undefined)	-9.2	nt	-6.9	-0.2	7.7
O=C(CCl)Nc1nc(-c2ccco2)c(-c2ccco2)s1	-2.6	21.2*	0.5	-0.1	3.4

Screens deposited in PubChem BioAssay by several laboratories.
